# Screening results as filed in PubChem BioAssay.
# A selection: hits, their analogues and other compounds. The true share with any hit is near 4%.
# Granule exo inh: LAMP-1 surface exposure blockers, TALL-104 cells – cell-based, flow cytometry, MLPCN library, primary screen | inhibition, % at 10 µM | TALL-104 LAMP-1 surface exposure; cells stimulated with thapsigargin and PMA | 360,000 compounds, 0.66% hits | AID 651702, 2012;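 active = inhibition above about 55%, limit read from the data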
# XBP1 UPR activ: activators of adaptive XBP1 UPR arm, primary screen, cell-based, CHO-XBP1 luciferase reporter, luminescence, uHTS; 330,000 compounds, 0.33% hits; activation, % at 20 µM; IRE1-XBP1 UPR activation; percent of tunicamycin response, DMSO as zero;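 active = versus positive control, 20 µM dose yields 30% or more activation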
#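 Assay system: CHO-XBP1 luciferase reporter cells; Schedule: 6 h treatment, 37 °C; Detection: glow luminescence from Steady-Glo reagent; Benchmarks: high control tunicamycin 10 µg/mL final, low control DMSO vehicle only.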
# CHOP UPR activ: activators of apoptotic CHOP UPR arm, primary screen, cell-based, CHO-CHOP luciferase reporter, luminescence, uHTS; UPR activation; percent of tunicamycin response over DMSO baseline; 330,000 compounds, 0.34% hits; activation, % at 10 µM;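 active = at 10 µM dose, activation of 40% or more, normalized to positive control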
#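 Test system: CHO CHOP reporter cells. Input: 500 CHO-CHOP cells per well. Medium: F12 with 10% FBS. Technique: luciferase luminescence. Measure: percent activation relative to tunicamycin control. Dosing: 10 µM compound, 0.5% DMSO. Timing: 16-18 h cell attachment, then 6 h compound exposure, 37 °C.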
# ABHD5-PLIN5 inh: ABHD5-PLIN5 interaction inhibitors, primary screen, cell lysate, split luciferase complementation, luminescence; 360,000 compounds, 0.78% hits; AID 602281, 2012; Split G. princeps luciferase complementation, 4 h; inhibition, % at 4 µM;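 active = inhibition above the mean inhibition across every tested compound plus 3 SD, cut at about 22% in these data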
# Mdm2-MdmX inh: inhibitors of human Mdm2-MdmX association, primary screen, cell-based, luminescence, split luciferase, SaOS-2, uHTS. Protein Mdm4 (Homo sapiens) + E3 ubiquitin-protein ligase Mdm2 (Homo sapiens), …. SaOS-2 split-luciferase Mdm2/MdmX complementation. inhibition, % at 8 µM. 330,000 compounds, 3% hits. AID 485346, 2010;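 active = inhibition of at least 50% at 8 µM in the primary screen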
# Target sequence (O15151 whole entry, looked up): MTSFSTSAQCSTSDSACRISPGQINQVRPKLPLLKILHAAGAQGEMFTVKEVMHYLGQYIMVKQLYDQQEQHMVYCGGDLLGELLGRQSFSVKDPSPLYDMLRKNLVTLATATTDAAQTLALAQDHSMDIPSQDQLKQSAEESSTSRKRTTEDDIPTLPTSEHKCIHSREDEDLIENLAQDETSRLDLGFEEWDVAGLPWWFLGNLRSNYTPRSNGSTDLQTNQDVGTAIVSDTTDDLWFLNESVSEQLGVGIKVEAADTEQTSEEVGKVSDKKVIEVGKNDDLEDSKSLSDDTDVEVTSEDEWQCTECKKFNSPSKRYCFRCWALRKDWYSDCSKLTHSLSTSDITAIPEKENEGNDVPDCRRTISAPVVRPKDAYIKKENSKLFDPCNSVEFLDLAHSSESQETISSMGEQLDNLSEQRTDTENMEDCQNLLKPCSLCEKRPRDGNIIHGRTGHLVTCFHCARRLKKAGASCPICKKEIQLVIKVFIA
# Target sequence (Q00987 whole entry, looked up): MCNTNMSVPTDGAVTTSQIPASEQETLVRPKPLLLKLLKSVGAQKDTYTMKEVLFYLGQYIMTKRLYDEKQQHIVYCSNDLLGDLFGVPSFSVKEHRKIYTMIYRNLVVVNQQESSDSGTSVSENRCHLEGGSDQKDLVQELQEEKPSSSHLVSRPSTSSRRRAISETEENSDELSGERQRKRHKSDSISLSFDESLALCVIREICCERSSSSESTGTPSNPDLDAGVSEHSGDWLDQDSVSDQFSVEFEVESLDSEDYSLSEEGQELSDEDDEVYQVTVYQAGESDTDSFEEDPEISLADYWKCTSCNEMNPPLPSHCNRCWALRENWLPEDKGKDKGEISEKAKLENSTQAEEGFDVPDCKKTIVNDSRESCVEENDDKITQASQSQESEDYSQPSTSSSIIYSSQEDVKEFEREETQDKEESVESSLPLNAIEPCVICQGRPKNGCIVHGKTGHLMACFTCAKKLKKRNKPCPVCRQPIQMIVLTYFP
# Mdm2 MdmX conf: Mdm2-MdmX complex disruptors, retested hits, confirmation, luminescence, single concentration. shares compounds with Mdm2-MdmX inh. Mdm2-MdmX binding, luminescent assay. inhibition, % at 8 µM. 10,000 compounds, 55% hits. AID 489028, 2010; in the data active = inhibition above about 40%
# Full FLuc ctr: full-length luciferase signal inhibition, confirmation, counter-screen for Mdm2/MdmX interaction inhibitor project, cell-based, single concentration, SaOS-2; inhibition, % at 8 µM; AID 504607, 2011; SaOS-2 full-length luciferase counterscreen, luminescence; shares compounds with Mdm2-MdmX inh; 6,200 compounds, 77% hits;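 active = mean inhibition at 8 µM reaching about 37%, which flags the compound as non-specific, limit read from the data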;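 note: p53-null SaOS-2 cells with luciferase driven by a doxycycline-inducible promoter; compound on cells about two nights before reading with doxycycline added after day one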
# A number is an active result; 0 = inactive; - = not tested or not shown.
SMILES,Granule exo inh,XBP1 UPR activ,CHOP UPR activ,ABHD5-PLIN5 inh,Mdm2-MdmX inh,Mdm2 MdmX conf,Full FLuc ctr
Cn1cc(C(c2ccccn2)c2cn(C)c3ccccc23)c2ccccc21,0,0,0,0,0,-,-
O=C(CN1C(=O)/C(=C/c2cccc(Cl)c2)SC1=S)NC1C=CS(=O)(=O)C1 (configuration not stated),0,0,0,0,0,-,-
O=C(COc1ncnc2ccc(Br)cc12)Nc1ccc(N2CCOCC2)cc1,0,0,0,0,0,-,-
COc1ccc(CNC(=O)Cn2ncn3c(cc4ccccc43)c2=O)cc1,0,0,0,0,67,0,-
COc1cc(NC(=O)c2cc3c(CO)cnc(C)c3oc2=Nc2cccc(C(N)=O)c2)cc(OC)c1,0,0,0,0,0,-,-
CCOC(=O)c1ccc(NC(=O)Nc2cc(C)cc(C)n2)cc1,-,0,0,-,50.3,0,-
CCn1c(SCc2c(Cl)cccc2Cl)nc2nc3c(cc2c1=O)CCCC3,0,0,0,0,64,63,0
Nc1ccc(Cc2nc3cc4ccccc4cc3[nH]2)cc1,-,0,0,-,69,0,70
O=C(/C=C/c1cccs1)c1ccc(NC(=O)c2cccc(Br)c2)cc1,0,0,0,0,0,-,-
COc1ccc(-n2ccc(-c3nn(-c4cccc(C(F)(F)F)c4)ccc3=O)n2)cc1,0,0,0,0,0,-,-
CCCNS(=O)(=O)c1cccc(C(=O)OCc2cc(=O)oc3cc(OC)ccc23)c1,70,0,0,0,70,56,66
O=C(NCc1ccccc1)C1=C[C@H](C2CCCCC2)C[C@H](OCc2ccc(CO)cc2)O1,0,0,0,0,51,63,60
Cn1cc(C(=O)N/N=C/c2c(O)ccc3ccccc23)ccc1=O,0,0,0,0,79,72,0
O=[N+]([O-])c1ccc(Oc2cccc(Br)c2)c2ccncc12,0,0,0,0,58,0,-
Cc1cc(C)nc(/N=C(\N)Nc2ccc(-c3ccccc3)cc2)n1,0,0,0,0,52,0,-
CC(C)CN(C(=O)COC(=O)c1nc(Cl)ccc1Cl)C1CCS(=O)(=O)C1 (configuration not stated),0,0,0,0,0,-,-
Cc1cccc(N2CCN(S(=O)(=O)c3c(C)noc3/C=C/N(C)C)CC2)c1C,0,0,0,0,0,-,-
O=C(O)C(Cc1ccccc1)n1cccc1 (configuration not stated),0,0,0,0,0,-,-
COc1ccc(Cn2c(-c3ccc(C)cc3)c[n+]3ccccc23)cc1,0,0,0,0,62,0,65
CCc1ccccc1NC(=O)C1C2C=CC(O2)C1C(=O)O (configuration not stated),0,0,0,0,0,-,-
Cc1cc(C)cc(Nc2nc(-c3ccc(S(=O)(=O)N4CCCC4)cc3)cs2)c1,0,0,0,0,59,58,42
O=C(Nc1ccccc1C(=O)Nc1nnc(C(F)(F)F)s1)c1ccccc1,0,0,0,0,97.4,97.1,0
Oc1ccccc1N=N/C(=N/Nc1ccccc1O)c1ccccc1,0,0,0,0,0,-,-
Cc1cc(C)c(NC(=O)CS(=O)CC(=O)N2CCN(c3ccccc3)CC2)c(C)c1 (configuration not stated),0,0,0,0,0,-,-
COc1ccc(Oc2ccc(/C=N/NC(=O)c3cccnc3)cc2[N+](=O)[O-])cc1,0,0,0,0,0,-,-
SMILES,Granule exo inh,XBP1 UPR activ,CHOP UPR activ,ABHD5-PLIN5 inh,Mdm2-MdmX inh,Mdm2 MdmX conf,Full FLuc ctr
O=c1[nH]cc(N(CCO)CCO)c(=O)[nH]1,0,0,0,0,0,-,-
COC(=O)[C@@H]1CC[C@H](C)[C@@H](c2ccc(C)cc2)N1C(=O)c1ccc(/C=N/O[C@@H](C)CN2CCCCc3nc(C)c(C)cc32)cc1,-,0,0,-,89.2,0,-
COc1ccc([C@@H]2[C@@H]3C(=O)N(C(C)(C)C)C(=O)[C@@H]3[C@]3(Cc4ccc(Cl)cc4)C(=O)N(c4ccc(OC)cc4)C(=O)N23)cc1,0,0,0,0,0,-,-
CCN(CC)c1ccc(/C=N/NC(=O)c2ccco2)c(O)c1,0,0,0,0,59,57,55
Cc1ccc(C(=O)N/N=C/c2ccc(-c3cccc(C(F)(F)F)c3)o2)cn1,0,0,0,0,58.2,53.0,49.6
CC(C)Oc1cccc(C(=O)Nc2ccccc2N2CCOCC2)c1,0,0,0,0,0,-,-
COc1ccccc1/C=N/N1C(=O)C(CC(=O)Nc2ccc([N+](=O)[O-])cc2OC)SC1=Nc1cccc(C)c1C (configuration not stated),-,0,0,-,65,47,78
O=C(Nc1ccc([N+](=O)[O-])cc1)Nc1ccon1,0,0,0,0,66,67,73
CC(C)N1CCCC(C)(C(=O)Nc2ccc3c(c2)OCO3)C1 (configuration not stated),0,-,-,0,-,-,-
Cc1ccc(C(=O)NC(=S)Nc2ccc(CN3CCOCC3)cc2)cc1,0,0,0,0,0,-,-
Cc1ccc(-c2nnc(SCC(=O)Nc3ccccc3F)o2)cc1,0,0,0,0,79.8,67.0,0
O=C(N/N=C/c1c(O)ccc2ccccc12)c1cccnc1,0,0,0,0,69.6,74.2,0
COC(=O)C(NC(=O)c1ccccc1)c1ccccc1 (configuration not stated),0,0,0,0,0,-,-
CC(=O)c1ccc(Nc2cc(C)nc3ccccc23)cc1,0,0,0,0,59,50,61
CCN1C(=O)c2cccc3c(S(=O)(=O)Nc4ccncc4)ccc1c23,0,0,0,0,0,-,-
COc1ccc(-c2cc(C(=O)NCCCn3ccnc3)c3ccccc3n2)c(OC)c1,0,0,0,0,0,-,-
O=C(CN1c2ccccc2Sc2ccccc21)NNC(=O)Nc1cccc(Cl)c1,0,0,0,0,67.4,0,90.1
CC(=O)Oc1cc2c(cc1Cl)C1(CC(c3ccccc3Cl)O2)CC(C)(C)NC(=S)N1 (configuration not stated),0,0,0,0,56,0,-
Cn1c(-c2ccc3c(c2)OCO3)cc(=O)c2ccccc21,0,0,0,0,0,-,-
Cc1ccc(-n2c(O)c(C=NCc3ccccn3)c3ccccc3c2=O)cc1C,0,0,0,0,51,0,-
Cc1ccc(C(=O)c2no[n+]([O-])c2C(=O)c2ccc(C)cc2)cc1,67.6,0,0,0,50.7,0,-
COc1ccc(OCc2cc(C(=O)N3CCCC(OC)C3)no2)c2ccccc12 (configuration not stated),0,0,0,0,0,-,-
C[C@]12C(=O)N(c3ccc(C(F)(F)F)cc3)C(=O)N1[C@H]1c3ccccc3OC[C@@H]1[C@H]2c1ccccc1,0,0,0,0,57,0,-
CC(C)(C)OC(=O)NCc1ccc(CNC(=O)c2[nH]cnc2C(=O)NC2CCN(C(=O)OC(C)(C)C)CC2)cc1,0,0,0,0,0,-,-
